Measurements as given in ChEMBL document CHEMBL1125404 (J Med Chem, 1992).

How the values were obtained:
[1] = t1/2 (pH 3); format: ADME
[2] = t1/2 (pH 5); format: ADME
[3] = Half life at pH 7.4; format: ADME; settings: buffer
[4] = molecular target: Sodium/potassium-transporting ATPase; test: In vitro evaluation for its ability to inhibit the Na+/K+ ATPase at pH 7.4.; format: protein-complex assay, Canis lupus familiaris
Procedure, shortened: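 Dog kidney (Na+,K+)-ATPase (20 μg) incubated in 50 mmol/L HEPES pH 7.4 containing (mmol/L) 140 NaCl, 10 KCl, 3 ATP-Mg and 0.5 EDTA, with inhibitor at 0–300 μmol/L.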

[5] = molecular target: Potassium-transporting ATPase (Oryctolagus cuniculus); test: In vitro evaluation for the inhibition of H+/K+ ATPase at pH < 3 in the gastric glands of isolated rabbit stomach.
[6] = pKa value (pyridine); format: physicochemical
Procedure, shortened: (§1)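 Measured spectrophotometrically at ambient temperature (25 °C).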

[7] = pKa value (imidazole); format: physicochemical; procedure, shortened: as §1
[8] = Half life at pH 7.4; Insoluble to measure; format: ADME; settings: buffer
[9] = Half life at pH 5; Insoluble to measure; format: ADME; settings: buffer
[10] = Half life at pH 3; Insoluble to measure; format: ADME; settings: buffer

Structure (SMILES)	half-life [1] [h]	half-life [2] [h]	half-life [3] [h]	-Log IC50 [4]	IC50 [5] [µM]	pKa [6]	pKa [7]	T1/2 [8]	T1/2 [9]	T1/2 [10]
COc1ccnc(C[S+]([O-])c2nc3cc(OC(F)F)ccc3[nH]2)c1 (stereo unspecified)	0.167	0.8	51	4.3	1.58	–	–	–	–	–
COc1ccnc(C[S+]([O-])c2nc3cc(F)c(OC(F)F)cc3[nH]2)c1C (stereo unspecified)	0.133	0.5	4	4.7	3.16	–	–	–	–	–
COc1cc2[nH]c([S+]([O-])Cc3nccc(OC)c3C)nc2cc1OC(F)F (stereo unspecified)	0.1	0.2	11	5	1.58	4.96	8.31	–	–	–
COc1ccnc(C[S+]([O-])c2nc3cc4c(cc3[nH]2)OC(F)(F)O4)c1C (stereo unspecified)	0.167	0.5	–	4.6	1	4.73	7.93	Insoluble to measure	–	–
COc1cnc(C[S+]([O-])c2nc3cc4c(cc3[nH]2)OC(F)(F)O4)c(C)c1OC (stereo unspecified)	–	–	–	< 3	15.8	–	–	Insoluble to measure	Insoluble to measure	Insoluble to measure
COc1cnc(C[S+]([O-])c2nc3cc4c(cc3[nH]2)OC(F)(F)O4)cc1OC (stereo unspecified)	–	–	–	< 3	63.1	–	–	Insoluble to measure	Insoluble to measure	Insoluble to measure
COc1cnc(C[S+]([O-])c2nc3cc(OC(F)F)ccc3[nH]2)cc1OC (stereo unspecified)	0.283	2.1	> 200	< 3.5	31.6	3.75	8.03	–	–	–
COc1ccnc(C[S+]([O-])c2nc3cc4c(cc3[nH]2)OC(F)(F)O4)c1OC (stereo unspecified)	0.633	6	> 200	3.6	2.51	3.84	7.97	–	–	–
COc1c(C)cnc(C[S+]([O-])c2nc3cc(OC(F)F)ccc3[nH]2)c1C (stereo unspecified)	0.2	1.9	15	4.4	0.501	4.16	8.23	–	–	–
COc1ccnc(C[S+]([O-])c2nc3cc4c(cc3[nH]2)OC(F)(F)O4)c1 (stereo unspecified)	0.333	1.4	–	< 3.5	2.51	4.29	7.92	Insoluble to measure	–	–
COc1cnc(C[S+]([O-])c2nc3cc(OCC(F)(F)F)ccc3[nH]2)c(C)c1OC (stereo unspecified)	0.167	3.3	130	4.3	2.51	3.72	8.61	–	–	–
Cc1c(OCC(F)(F)F)ccnc1C[S+]([O-])c1nc2ccccc2[nH]1 (stereo unspecified) [LANSOPRAZOLE]	0.0667	1.1	40	4.4	–	4.01	8.78	–	–	–
COc1ccc2[nH]c([S+]([O-])Cc3ncc(C)c(OC)c3C)nc2c1 (stereo unspecified) [OMEPRAZOLE]	0.0667	1	80	4.5	–	4.13	8.98	–	–	–

Results, then the compound that gave them:

half-life [1] [h]	half-life [2] [h]	half-life [3] [h]	-Log IC50 [4]	IC50 [5] [µM]	pKa [6]	pKa [7]	T1/2 [8]	T1/2 [9]	T1/2 [10]	Structure (SMILES)
0.333	6.8	43	4.2	7.94	–	–	–	–	–	COc1cnc(C[S+]([O-])c2nc3cc(OC(F)(F)C(F)F)ccc3[nH]2)c(C)c1OC (stereo unspecified)
0.317	2.9	140	< 3	20	–	–	–	–	–	COc1cnc(C[S+]([O-])c2nc3cc(OC(F)(F)C(F)F)ccc3[nH]2)cc1OC (stereo unspecified)
0.1	0.2	18	5.5	1.26	4.95	8	–	–	–	COc1cc(C[S+]([O-])c2nc3cc(OC(F)(F)C(F)F)ccc3[nH]2)ncc1C (stereo unspecified)
0.183	7.6	> 200	3.5	1	3.9	8.52	–	–	–	COc1ccnc(C[S+]([O-])c2nc3cc(OCC(F)(F)F)ccc3[nH]2)c1OC (stereo unspecified)
0.167	0.8	63	4.4	1.26	4.25	7.91	–	–	–	COc1ccnc(C[S+]([O-])c2nc3cc(OC(F)(F)C(F)F)ccc3[nH]2)c1 (stereo unspecified)
0.2	3.7	60	4.6	2.51	3.73	8.35	–	–	–	COc1cnc(C[S+]([O-])c2nc3cc(OC(F)F)ccc3[nH]2)c(C)c1OC (stereo unspecified)
0.0833	0.17	3	5.2	0.631	–	–	–	–	–	COc1ccnc(C[S+]([O-])c2nc3cc(OC(F)F)ccc3[nH]2)c1C (stereo unspecified)
0.0833	0.3	–	5.5	0.398	–	–	Insoluble to measure	–	–	COc1ccnc(C[S+]([O-])c2nc3cc(OC(F)(F)C(F)F)ccc3[nH]2)c1C (stereo unspecified)
0.3	3.6	160	3.8	5.01	3.86	8.08	–	–	–	COc1ccnc(C[S+]([O-])c2nc3cc(OC(F)(F)C(F)F)ccc3[nH]2)c1OC (stereo unspecified)
0.25	2.1	800	3.6	3.98	–	–	–	–	–	COc1cc2[nH]c([S+]([O-])Cc3nccc(OC)c3OC)nc2cc1OC(F)F (stereo unspecified)
0.433	8.3	150	3.4	7.94	3.76	7.76	–	–	–	COc1ccnc(C[S+]([O-])c2nc3cc(F)c(OC(F)F)cc3[nH]2)c1OC (stereo unspecified)
0.0833	0.15	5	5.4	0.794	4.97	8.51	–	–	–	COc1ccnc(C[S+]([O-])c2nc3cc(OCC(F)(F)F)ccc3[nH]2)c1C (stereo unspecified)
0.15	3	130	3.7	–	3.92	8.19	–	–	–	COc1ccnc(C[S+]([O-])c2nc3cc(OC(F)F)ccc3[nH]2)c1OC (stereo unspecified) [PANTOPRAZOLE]
